Measurements reported in ChEMBL document CHEMBL3124820, “Design, synthesis and biological evaluation of hetero-aromatic moieties substituted pyrrole-2-carbonitrile derivatives as dipeptidyl peptidase IV inhibitors” (Eur J Med Chem, 2014).
Each block holds one molecule with its values, some of them ahead of it.

Columns and labels:
[1] = species on record: Homo sapiens; experiment: Selectivity ratio of IC50 for recombinant his6-tagged DPP8 (unknown origin) to IC50 for recombinant his6-tagged DPP4 (unknown origin)
Procedure, shortened: (§1)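 His6-tagged DPP4, DPP8 and DPP9 were expressed in High Five insect cells by baculovirus and purified on Ni-NTA. Activity was followed continuously by fluorescence of AMC released from Ala-Pro-AMC (ex 355/em 460 nm). DPP4 ran at 50 pmol/L enzyme in HEPES pH 7.5 with 0.1 mg/mL BSA; DPP8 and DPP9 ran at pH 8.0. IC50s came from quadruplicate sigmoidal variable-slope fits, and the ratio is the IC50 ratio.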

[2] = species on record: Homo sapiens; experiment: Selectivity ratio of IC50 for recombinant his6-tagged DPP9 (unknown origin) to IC50 for recombinant his6-tagged DPP4 (unknown origin); procedure, shortened: as §1
[3] = biological target: Dipeptidyl peptidase 9 (Homo sapiens, UniProt Q86TI2); experiment: Inhibition of recombinant his6-tagged DPP9 (unknown origin) expressed in baculovirus expression system using Ala-pro-AMC as substrate by fluorometric analysis
Dipeptidyl peptidase 9, sequence (Q86TI2 whole entry): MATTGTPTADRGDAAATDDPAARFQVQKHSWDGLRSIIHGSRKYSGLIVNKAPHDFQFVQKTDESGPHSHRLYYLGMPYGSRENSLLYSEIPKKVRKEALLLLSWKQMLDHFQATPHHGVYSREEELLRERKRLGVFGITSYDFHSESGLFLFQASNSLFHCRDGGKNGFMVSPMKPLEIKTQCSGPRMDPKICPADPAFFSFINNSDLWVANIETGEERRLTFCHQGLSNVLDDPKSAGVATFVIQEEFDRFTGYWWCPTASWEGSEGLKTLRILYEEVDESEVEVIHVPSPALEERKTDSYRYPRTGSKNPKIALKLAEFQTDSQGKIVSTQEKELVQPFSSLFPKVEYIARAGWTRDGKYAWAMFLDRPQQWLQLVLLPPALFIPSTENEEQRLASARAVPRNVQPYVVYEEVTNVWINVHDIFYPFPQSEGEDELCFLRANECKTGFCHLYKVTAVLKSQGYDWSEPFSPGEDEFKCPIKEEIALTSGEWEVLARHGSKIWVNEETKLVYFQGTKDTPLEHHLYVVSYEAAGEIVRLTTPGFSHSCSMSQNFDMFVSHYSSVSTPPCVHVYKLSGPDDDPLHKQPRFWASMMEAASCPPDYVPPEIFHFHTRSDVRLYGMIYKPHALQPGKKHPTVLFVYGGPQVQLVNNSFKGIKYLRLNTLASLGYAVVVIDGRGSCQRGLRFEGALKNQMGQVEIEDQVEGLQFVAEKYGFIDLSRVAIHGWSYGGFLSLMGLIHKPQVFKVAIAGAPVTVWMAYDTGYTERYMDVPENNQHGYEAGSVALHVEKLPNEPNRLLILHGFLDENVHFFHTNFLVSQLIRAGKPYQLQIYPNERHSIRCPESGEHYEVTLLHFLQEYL

[4] = biological target: Dipeptidyl peptidase 8 (Homo sapiens, UniProt Q6V1X1); experiment: Inhibition of recombinant his6-tagged DPP8 (unknown origin) expressed in baculovirus expression system using Ala-pro-AMC as substrate by fluorometric analysis
Dipeptidyl peptidase 8, sequence (Q6V1X1 whole entry): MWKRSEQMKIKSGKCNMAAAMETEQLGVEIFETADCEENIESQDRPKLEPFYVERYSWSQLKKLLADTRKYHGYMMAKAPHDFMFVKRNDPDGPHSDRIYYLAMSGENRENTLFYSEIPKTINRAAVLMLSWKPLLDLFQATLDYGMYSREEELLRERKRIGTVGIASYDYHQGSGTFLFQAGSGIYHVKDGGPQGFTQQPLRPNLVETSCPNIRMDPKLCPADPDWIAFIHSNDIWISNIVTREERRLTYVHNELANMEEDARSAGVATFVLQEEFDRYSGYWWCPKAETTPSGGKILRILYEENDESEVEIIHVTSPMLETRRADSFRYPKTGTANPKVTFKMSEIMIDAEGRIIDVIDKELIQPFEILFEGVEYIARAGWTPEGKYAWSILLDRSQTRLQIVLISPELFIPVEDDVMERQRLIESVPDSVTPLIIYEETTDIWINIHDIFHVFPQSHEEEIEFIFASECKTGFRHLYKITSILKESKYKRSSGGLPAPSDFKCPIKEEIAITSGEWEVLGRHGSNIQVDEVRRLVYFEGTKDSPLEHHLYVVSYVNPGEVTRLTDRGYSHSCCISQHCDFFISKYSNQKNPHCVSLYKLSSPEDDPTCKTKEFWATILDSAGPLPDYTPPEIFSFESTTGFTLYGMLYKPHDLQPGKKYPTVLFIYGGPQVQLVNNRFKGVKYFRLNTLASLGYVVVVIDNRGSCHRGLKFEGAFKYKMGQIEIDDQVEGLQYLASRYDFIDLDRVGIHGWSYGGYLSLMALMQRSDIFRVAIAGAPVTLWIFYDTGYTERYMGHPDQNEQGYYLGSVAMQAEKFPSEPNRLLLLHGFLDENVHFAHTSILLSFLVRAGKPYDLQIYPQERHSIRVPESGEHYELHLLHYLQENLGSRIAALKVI

[5] = biological target: Dipeptidyl peptidase 4 (Homo sapiens, UniProt P27487); experiment: Inhibition of recombinant his6-tagged DPP4 (unknown origin) expressed in baculovirus expression system using Ala-pro-AMC as substrate by fluorometric analysis
Dipeptidyl peptidase 4, sequence (P27487 whole entry): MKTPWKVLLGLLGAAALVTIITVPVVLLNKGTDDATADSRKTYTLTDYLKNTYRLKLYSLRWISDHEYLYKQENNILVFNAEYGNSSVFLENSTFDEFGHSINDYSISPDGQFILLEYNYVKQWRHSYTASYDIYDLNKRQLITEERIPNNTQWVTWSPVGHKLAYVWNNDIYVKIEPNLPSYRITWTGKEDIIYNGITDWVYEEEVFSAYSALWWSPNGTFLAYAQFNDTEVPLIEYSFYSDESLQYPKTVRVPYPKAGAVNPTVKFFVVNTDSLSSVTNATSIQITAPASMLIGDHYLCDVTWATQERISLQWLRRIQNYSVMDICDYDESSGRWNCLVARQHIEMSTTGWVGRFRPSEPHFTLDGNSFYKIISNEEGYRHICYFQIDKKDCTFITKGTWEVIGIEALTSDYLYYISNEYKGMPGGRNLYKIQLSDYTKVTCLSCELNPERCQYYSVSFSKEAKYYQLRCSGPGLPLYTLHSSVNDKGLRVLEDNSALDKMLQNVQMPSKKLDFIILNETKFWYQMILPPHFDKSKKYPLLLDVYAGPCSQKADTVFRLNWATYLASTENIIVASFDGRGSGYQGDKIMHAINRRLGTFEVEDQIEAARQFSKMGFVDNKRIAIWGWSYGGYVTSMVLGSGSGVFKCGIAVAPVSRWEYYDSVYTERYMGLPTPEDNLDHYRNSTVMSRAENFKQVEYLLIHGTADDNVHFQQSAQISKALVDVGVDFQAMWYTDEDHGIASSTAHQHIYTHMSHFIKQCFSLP

[6] = biological target: CYP2C9 (Homo sapiens, UniProt P11712); experiment: Inhibition of CYP2C9 (unknown origin) at 100 uM relative to control; assay type: ADME
CYP2C9, sequence (P11712 whole entry): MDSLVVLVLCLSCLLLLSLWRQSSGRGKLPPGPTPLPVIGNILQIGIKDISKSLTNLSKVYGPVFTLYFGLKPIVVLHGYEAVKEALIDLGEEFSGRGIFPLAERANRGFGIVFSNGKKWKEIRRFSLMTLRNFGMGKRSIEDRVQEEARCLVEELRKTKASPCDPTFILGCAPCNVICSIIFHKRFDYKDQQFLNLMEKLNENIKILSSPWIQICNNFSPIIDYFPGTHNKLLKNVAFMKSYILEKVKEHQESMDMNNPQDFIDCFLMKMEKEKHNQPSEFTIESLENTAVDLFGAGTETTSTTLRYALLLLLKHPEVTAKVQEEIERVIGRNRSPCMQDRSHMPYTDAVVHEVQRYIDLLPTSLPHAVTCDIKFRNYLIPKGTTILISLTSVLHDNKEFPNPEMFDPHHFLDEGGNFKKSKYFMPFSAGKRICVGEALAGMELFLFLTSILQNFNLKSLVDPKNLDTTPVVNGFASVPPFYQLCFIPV

[7] = biological target: Cytochrome P450 3A4 (Homo sapiens, UniProt P08684); experiment: Inhibition of CYP3A4 (unknown origin); assay type: ADME
Cytochrome P450 3A4, sequence (P08684 whole entry): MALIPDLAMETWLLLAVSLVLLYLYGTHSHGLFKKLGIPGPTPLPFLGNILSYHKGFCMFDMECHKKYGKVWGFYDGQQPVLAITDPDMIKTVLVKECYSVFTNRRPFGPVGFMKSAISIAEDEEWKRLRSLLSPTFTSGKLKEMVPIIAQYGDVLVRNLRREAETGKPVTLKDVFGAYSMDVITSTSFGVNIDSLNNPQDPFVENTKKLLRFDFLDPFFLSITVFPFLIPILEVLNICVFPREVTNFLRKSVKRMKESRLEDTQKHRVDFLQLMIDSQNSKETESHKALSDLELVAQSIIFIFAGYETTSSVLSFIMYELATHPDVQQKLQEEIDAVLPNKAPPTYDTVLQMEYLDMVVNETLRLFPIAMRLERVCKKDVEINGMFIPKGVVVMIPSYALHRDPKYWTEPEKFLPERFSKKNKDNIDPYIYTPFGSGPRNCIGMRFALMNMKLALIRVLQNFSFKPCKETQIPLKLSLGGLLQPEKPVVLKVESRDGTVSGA

[8] = Oral bioavailability in Sprague-Dawley rat at 20 mg/kg; assay type: ADME, organism-based; conditions: in vivo
Procedure, shortened: (§2)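 Sprague-Dawley rats were dosed orally or intravenously, and blood was sampled after dosing. Plasma was separated by centrifugation and deproteinized with methanol containing an internal standard. The supernatant was diluted with methanol, centrifuged again and quantified by LC/MS/MS.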

[9] = Apparent clearance in Sprague-Dawley rat at 5 mg/kg, iv; assay type: ADME, organism-based; parameters: dose 5 mg/kg, route intravenous; conditions: in vivo, read-out: CL(app) (converted); procedure, shortened: as §2
[10] = Half life in Sprague-Dawley rat at 5 mg/kg, iv; assay type: ADME, organism-based; parameters: dose 5 mg/kg, route intravenous; conditions: in vivo; procedure, shortened: as §2
[11] = Half life in Sprague-Dawley rat at 20 mg/kg, po; assay type: ADME, organism-based; parameters: dose 20 mg/kg, route oral; conditions: in vivo; procedure, shortened: as §2
[12] = Mean residence time in Sprague-Dawley rat at 5 mg/kg, iv; assay type: ADME, organism-based; parameters: dose 5 mg/kg, route intravenous; conditions: in vivo; procedure, shortened: as §2
[13] = Mean residence time in Sprague-Dawley rat at 20 mg/kg, po; assay type: ADME, organism-based; parameters: dose 20 mg/kg, route oral; conditions: in vivo; procedure, shortened: as §2
[14] = AUC (0 to infinity) in Sprague-Dawley rat at 5 mg/kg, iv; assay type: ADME, organism-based; parameters: time infinity, dose 5 mg/kg, route intravenous; conditions: plasma; procedure, shortened: as §2
[15] = AUC (0 to infinity) in Sprague-Dawley rat at 20 mg/kg, po; assay type: ADME, organism-based; parameters: time infinity, dose 20 mg/kg, route oral; conditions: plasma; procedure, shortened: as §2
[16] = AUC (0 to t) in Sprague-Dawley rat at 5 mg/kg, iv; assay type: ADME, organism-based; parameters: dose 5 mg/kg, route intravenous; conditions: plasma; procedure, shortened: as §2
[17] = AUC (0 to t) in Sprague-Dawley rat at 20 mg/kg, po; assay type: ADME, organism-based; parameters: dose 20 mg/kg, route oral; conditions: plasma; procedure, shortened: as §2
[18] = Cmax in Sprague-Dawley rat at 5 mg/kg, iv; assay type: ADME, organism-based; parameters: dose 5 mg/kg, route intravenous; conditions: in vivo; procedure, shortened: as §2
[19] = Cmax in Sprague-Dawley rat at 20 mg/kg, po; assay type: ADME, organism-based; parameters: dose 20 mg/kg, route oral; conditions: in vivo; procedure, shortened: as §2
[20] = Tmax in Sprague-Dawley rat at 5 mg/kg, iv; assay type: ADME, organism-based; parameters: dose 5 mg/kg, route intravenous; conditions: in vivo; procedure, shortened: as §2
[21] = Tmax in Sprague-Dawley rat at 20 mg/kg, po; assay type: ADME, organism-based; parameters: dose 20 mg/kg, route oral; conditions: in vivo; procedure, shortened: as §2
[22] = tested on: Mus musculus; experiment: Antidiabetic activity in ICR mouse assessed as decrease in blood glucose AUC (0 to 120 mins) administered for 30 mins prior to glucose challenge measured after 4 hrs by OGTT; assay type: functional, organism-based
Procedure, shortened: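 ICR mice fasted 16 h, then given a single dose of 15 or 50 mg/kg; vehicle 0.5% methylcellulose (10 mL/kg), LAF237 30 mg/kg as positive control. Oral glucose 2.5 g/kg given 30 min after dosing (legend says 4 h). Blood glucose read at 0, 15, 30, 60, 90, 120 min for AUC0–120. Mean ± SE, n = 10; Student's t-test.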

[23] = tested on: Mus musculus; experiment: Antidiabetic activity in ICR mouse assessed as decrease in blood glucose AUC (0 to 120 mins) at 50 mg/kg administered for 30 mins prior to glucose challenge measured after 4 hrs by OGTT relative to vehicle-treated control; assay type: functional; parameters: scale not given: the % may be the effect or the level left
Procedure, shortened: (§3)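 ICR mice were fasted 16 h and given one dose in 0.5% methylcellulose vehicle (10 mL/kg). An oral glucose load of 2.5 g/kg followed; methods state 30 min after dosing, the figure legend 4 h.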

[24] = tested on: Mus musculus; experiment: Antidiabetic activity in ICR mouse assessed as decrease in blood glucose AUC (0 to 120 mins) at 15 mg/kg administered for 30 mins prior to glucose challenge measured after 4 hrs by OGTT relative to vehicle-treated control; assay type: functional; parameters: scale not given: the % may be the effect or the level left; procedure, shortened: as §3

Ratio IC50 [1]: > 2.5
Ratio IC50 [2]: > 2.5
IC50 [3]: > 288 µM
IC50 [4]: > 288 µM
IC50 [5]: 114 µM
Compound: N#C[C@@H]1CCCN1C(=O)[C@@H](N)Cc1ccoc1

inhibition at 100 µM [6]: -20.3%
IC50 [7]: 2200 nM
bioavailability [8]: 16.8%
clearance [9]: 43.5 mL/min/kg
half-life [10]: 37.8 min
half-life [11]: 218 min
MRT [12]: 33 min
MRT [13]: 3.15 h
AUC(0-inf) [14]: 1920 ng·h/mL
AUC(0-inf) [15]: 1580 ng·h/mL
AUC(0-t) [16]: 1920 ng·h/mL
AUC(0-t) [17]: 1290 ng·h/mL
Cmax [18]: 2030 ng/mL
Cmax [19]: 2200 ng/mL
Tmax [20]: 18 min
Tmax [21]: 18 min
Compound: N#C[C@@H]1C[C@H](F)CN1C(=O)[C@@H](N)Cc1cc2c(cc1Br)OCO2
Activity [22]: Dose-dependent effect
Activity [23]: 23.6%
Activity [24]: 12.2%

IC50 [3]: 144 µM
IC50 [4]: 125 µM
Compound: N#C[C@@H]1CCCN1C(=O)[C@@H](N)Cc1ccccn1
